Screening results as filed in PubChem BioAssay.
The list is not random: actives were taken first. Their share in the collection is about 1.9%.
UHRF1 binding – human UHRF1 methylated DNA binding inhibitors; UHRF1 binding to methylated oligo, TR-FRET; inhibition, % at 4.4 µM; Q96T88; 370,000 tested, 0.75% active; in the data active means inhibition above about 21%;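 further: UHRF1 SRA domain binding a hemimethylated CpG hairpin DNA probe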
LEDGF integ inh – blocks HIV-1 LEDGF/p75-dependent DNA integration | 370,000 tested, 0.64% active | AID 743269 | inhibition, % at 3.7 µM | TR-FRET IN-LEDGF/p75 DNA integration, Eu/Cy5;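 active means inhibition above the screen-wide mean plus 3 SD, cut at about 13% in these data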;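 further: signal is the Cy5 over europium emission ratio at 671 and 618 nm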
DDE Tn7 FP inh – inhibitors of Tn7 peptide binding to human fibrin DD(E) | P02675 | FP displacement of FITC-Tn7 peptide from fibrin DD(E); 0% = median of compound wells per plate | inhibition, % at 8.3 µM | 370,000 tested, 0.13% active | AID 720508;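 active means inhibition above the mean of compounds falling within the control limits plus 3 SD of them, cut at about 14% in these data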
Target sequence (P02675 whole entry, looked up): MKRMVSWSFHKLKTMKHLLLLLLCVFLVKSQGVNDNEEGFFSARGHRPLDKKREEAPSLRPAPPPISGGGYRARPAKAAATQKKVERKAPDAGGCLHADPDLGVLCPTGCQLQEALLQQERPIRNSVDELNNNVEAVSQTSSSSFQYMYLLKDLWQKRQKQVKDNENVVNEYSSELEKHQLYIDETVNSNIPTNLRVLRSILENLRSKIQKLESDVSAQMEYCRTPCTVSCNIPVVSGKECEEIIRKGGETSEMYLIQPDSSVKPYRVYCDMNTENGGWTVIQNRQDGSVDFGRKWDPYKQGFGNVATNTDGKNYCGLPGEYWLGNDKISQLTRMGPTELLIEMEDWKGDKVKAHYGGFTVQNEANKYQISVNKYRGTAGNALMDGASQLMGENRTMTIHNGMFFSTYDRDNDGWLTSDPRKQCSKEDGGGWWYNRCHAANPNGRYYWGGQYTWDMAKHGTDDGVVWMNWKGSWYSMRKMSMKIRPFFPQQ
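Assay system: human fibrin DD(E) protein / Input: 2 µM fibrin DD(E) / Benchmarks: high control of 10 µM Aha-Tn7 peptide / Measured by: fluorescence polarization of the labelled Tn7 tracer / Medium: Tris buffer with calcium and detergent, pH 7.8 / Timing: 10 min compound pre-incubation, 3 h probe incubation at room temperature / Repeats: one replicate per compound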
Tn6 DDE FP – inhibitors of Tn6 peptide binding to human fibrin DD(E); P02675; inhibition, % at 8.3 µM; AID 720509; Fibrin DD(E) TRITC-Tn6 fluorescence polarization displacement; 370,000 tested, 0.21% active;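 active means inhibition above a per-campaign cutoff: mean of compounds within control limits plus 3 SD, cut at about 15% in these data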
MBD2 inh – MBD2-methylated oligo binding inhibition; inhibition, % at 4.4 µM; TR-FRET, MBD2 binding to methylated oligonucleotide; Q9UBB5; 370,000 tested, 0.31% active; in the data active means inhibition above about 13%
TDP2 absorb – TDP2 (human) inhibition, absorbance primary screen | O95551 | recombinant TDP2, T5PNP hydrolysis, p-nitrophenol absorbance 415 nm | inhibition, % at 12.8 µM | 370,000 tested, 0.34% active | AID 720702;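 active means inhibition above the mean of all tested compounds plus 3 SD, set per campaign, cut at about 25% in these data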
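Assay system: Recombinant human TDP2 | Quantity: 120 nM TDP2 per well | Incubation: 2 h at 37 °C | Signal: Epi absorbance | Evaluation: Percent inhibition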
TDP2 inh conf – human TDP2 inhibition, confirmation | shares compounds with TDP2 absorb | recombinant human TDP2, absorbance read-out | inhibition, % at 12.8 µM | 1,100 tested, 22% active | AID 743263; in the data active means inhibition above about 25%
IN multimer up – HIV-1 integrase multimerization activation, counter-screen; shares compounds with LEDGF integ inh; TR-FRET HIV-1 integrase multimerization, biochemical; activation, % at 7.7 µM; 2,000 tested, 17% active; AID 1053131; in the data active means activation above about 8.9%
TRFRET interf – counter-screen for LEDGF/p75 integration inhibitors: TR-FRET optical interference; AID 1053135; 2,000 tested, under 10 active; inhibition, % at 7.7 µM; shares compounds with LEDGF integ inh; TR-FRET optical interference counterscreen, HIV-1 IN multimerization;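 active means inhibition above the mean over all tested compounds plus 3 SD, which no compound reached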
IN-LEDGF confirm – confirmation of HIV-1 LEDGF/p75-dependent integration inhibitors; TR-FRET LEDGF/p75-dependent HIV-1 integration, biochemical; 2,000 tested, 36% active; inhibition, % at 3.7 µM; shares compounds with LEDGF integ inh; in the data active means inhibition above about 14%
Large screens that a line does not name were inactive (follow-up assays come after a bar, where shown).

CCOC(=O)C1=C(C)NC2(O)c3ccccc3C(=O)C12O (centres undefined)	TDP2 absorb 47.4 | TDP2 inh conf 25.4
O=C(CSc1nnc(-c2ccccc2)n1-c1ccccc1)Nc1ccc(Oc2ccccc2)cc1	none
CCCCNc1nnc(Cc2ccc(Cl)cc2)c(=O)[nH]1	TDP2 absorb 28.2 | TDP2 inh conf inactive
O=c1cc(-c2ccc(Cl)c(Cl)c2)[nH][nH]1	LEDGF integ inh 14.8, TDP2 absorb 57.0 | TDP2 inh conf inactive | IN multimer up inactive | TRFRET interf inactive | IN-LEDGF confirm 13.7
CN1CCN(C2=C(Cl)C(=O)c3ccccc3C2=O)CC1	LEDGF integ inh 34, TDP2 absorb 69 | TDP2 inh conf 80 | IN multimer up inactive | TRFRET interf inactive | IN-LEDGF confirm 73
C#CCOCCOCCOCCNc1nc(N2CCN(C(=O)CCCCCCCCCCNC(=O)[C@@H](CCSC)n3cc(CCO)nn3)CC2)nc(N2CCN(C(=O)CCCCCCCCCCNC(=O)[C@H](CCSC)n3cc(CCO)nn3)CC2)n1	none
COc1cc(NS(=O)(=O)c2ccc(NC(=S)NC(=O)/C=C/c3ccco3)cc2)ncn1	UHRF1 binding 45.5, LEDGF integ inh 23.2, TDP2 absorb 36.4 | TDP2 inh conf 40.7 | IN multimer up inactive | TRFRET interf inactive | IN-LEDGF confirm 36.8
O=S(=O)(Nc1ccc(O)c2ccccc12)c1ccc(F)cc1	LEDGF integ inh 27, TDP2 absorb 47 | TDP2 inh conf inactive | IN multimer up inactive | TRFRET interf inactive | IN-LEDGF confirm inactive
COc1cc(-c2[nH]nc3c2C(c2ccco2)C(C#N)=C(N)O3)cc(OC)c1OC (centres undefined)	LEDGF integ inh 15.9, TDP2 absorb 42.5 | TDP2 inh conf inactive | IN multimer up inactive | TRFRET interf inactive | IN-LEDGF confirm inactive
COC(=O)C1=C(C)N(C)C(=NCc2ccccc2)NC1c1cccc(Cl)c1 (centres undefined)	none
COc1cc(C(=O)c2ccccc2)c([N+](=O)[O-])cc1OC	none
COc1ccc(NC(=O)Nc2ccc(O)c3ccccc23)cc1	LEDGF integ inh 15, TDP2 absorb 45 | TDP2 inh conf inactive | IN multimer up inactive | TRFRET interf inactive | IN-LEDGF confirm inactive
O=c1[nH]c(Nc2ccccc2Cl)cc2ccccc12	LEDGF integ inh 30.0, TDP2 absorb 71.4 | TDP2 inh conf 42.6 | IN multimer up inactive | TRFRET interf inactive | IN-LEDGF confirm 29.6
CCOC(=O)C1=CCN(S(C)(=O)=O)C1c1ccc(Cl)cc1 (centres undefined)	none
Cc1ccc(C)c(CN2CCSCC2)c1	TDP2 absorb 25.6 | TDP2 inh conf inactive
CCCCOCC1CN(CCCC)S(=O)(=O)c2c(Oc3ccc(C)cc3)cccc2O1 (centres undefined)	none
O=C1c2ccccc2C(=O)C12OC2c1cccc2ccccc12 (centres undefined)	TDP2 absorb 73.5 | TDP2 inh conf 75.8
Cc1cccc(/C=N/NC(=O)C(C)Nc2cccc3ccccc23)n1 (centres undefined)	LEDGF integ inh 32, TDP2 absorb 67 | TDP2 inh conf inactive | IN multimer up inactive | TRFRET interf inactive | IN-LEDGF confirm inactive
CCC(=O)Nc1c(C#N)c2nc3ccccc3nc2n1C1CCCCC1	none
O=C(/C=C/c1cccc(F)c1)NNC(=O)c1ccncc1	none
COc1cc(C(=O)c2nccc3cc(OC)c(OC)cc23)c([N+](=O)[O-])cc1OC	UHRF1 binding 28.0, LEDGF integ inh 32.8, TDP2 absorb 48.7 | TDP2 inh conf 34.9 | IN multimer up inactive | TRFRET interf inactive | IN-LEDGF confirm 44.8
CCc1nnc(N/N=C/c2ccc(-c3ccc([N+](=O)[O-])cc3)o2)n1N	LEDGF integ inh 45.9, TDP2 absorb 67.8 | TDP2 inh conf inactive | IN multimer up inactive | TRFRET interf inactive | IN-LEDGF confirm inactive
COc1ccc2c(c1)Cc1sc(NC(=O)c3ccco3)nc1-2	LEDGF integ inh 38, TDP2 absorb 64 | TDP2 inh conf inactive | IN multimer up inactive | TRFRET interf inactive | IN-LEDGF confirm inactive
C[n+]1c(/C=C/c2ccc3c(c2)OCO3)ccc2ccccc21	none
Nc1cccc2nsnc12	TDP2 absorb 60 | TDP2 inh conf inactive
COc1cc(/C=N\Nc2nncn2N)ccc1OC(C)=O	LEDGF integ inh 58, TDP2 absorb 57 | TDP2 inh conf inactive | IN multimer up inactive | TRFRET interf inactive | IN-LEDGF confirm inactive
COCCN(CCOC)C(=O)[C@@H](Cc1ccccc1)NC(=O)[C@H]1O[C@@H](n2ccc(N)nc2=O)[C@H](O)[C@@H]1O	none
COC(=O)[C@]12C[C@H](CC(=O)NCC3CCCCC3)C(=O)N(Cc3ccccc3)C1=C[C@H](C1CCCC1)O[C@@H]2C	none
COc1cc(/C=N/Nc2ccccc2)ccc1O	none
O=C1c2ccc3c4c(ccc(c24)C(=O)N1c1ccc2ccccc2c1)CC3	none
COc1ccc(-c2nc(-c3ccccn3)ncc2S(C)(=O)=O)cc1	none
CC(NC1=CC(=O)c2cccnc2C1=O)C(O)c1ccccc1 (centres undefined)	LEDGF integ inh 36, TDP2 absorb 57 | TDP2 inh conf 71 | IN multimer up inactive | TRFRET interf inactive | IN-LEDGF confirm 66
Cc1[nH]c2ccccc2c1/C=N/NC(N)=S	none
CCOc1cc(N2CCOCC2)c(OCC)cc1NC(=O)CSc1ncccc1C(=O)O	LEDGF integ inh 28.5, TDP2 absorb 29.6 | TDP2 inh conf inactive | IN multimer up inactive | TRFRET interf inactive | IN-LEDGF confirm inactive
